# Assay outcomes: PubChem BioAssay, SRMLSC
# Only a selection was taken, and hits are over-represented in it overall.
# H69AR growth 86K: growth inhibitors of human H69AR lung tumor cells | AID 598 | H69AR lung tumor viability, ATP luminescence, 72 h; hits give low values | viability, % at 10 µM | 85,000 compounds, 6% hits;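 active means viability at or below 40%; inactive means viability above 40%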;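 further: multidrug resistant small cell line overexpressing MRP-1 efflux transporter; 100% = mean luminescence of untreated control wells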
# HCT116 PTEN-null: suppresses growth of cells with PTEN deletion; HCT116 PTEN-null viability, CellTiter-Glo, 60 h; hits give low values; viability, % at 10 µM; 140,000 compounds, 1.2% hits; AID 827;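 active means viability at or below a set limit, 4 SD under the median of all tested compounds, cut at about 3.7% in these data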;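 further: PTEN knockout HCT116 line with beta catenin targeted HCT116 as companion control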
# Lung fibro prol: blocks proliferation of human lung fibroblasts | LL 47 human lung fibroblast viability, ATP luminescence; hits give low values | viability, % at 10 µM | 85,000 compounds, 1.1% hits | AID 719;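 active means viability at or below 50% in the single dose screen; inactive means viability above 50%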;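 further: compound exposure lasted 72 h before the ATP readout; 100% = median luminescence of untreated cell-only wells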
#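 Test system: LL 47 human lung fibroblasts / Incubation: 72 h compound exposure at 37 °C after overnight plating / Technique: luminescent ATP detection, CellTiter-Glo / Compound dosing: 0.1% DMSO in all compound wells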
# HUVEC inhibit: inhibitors of human endothelial cell proliferation. HUVEC proliferation, CellTiter-Glo luminescence, 72 h; hits give low values. 86,000 compounds, 1.1% hits. viability, % at 10 µM (by protocol);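 active means viability at or below 30%; inactive means viability above 30%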;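 further: 100% = median luminescence of DMSO-only cell control wells on each plate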
# bCat KO growth: beta-catenin-lacking colon tumor cell growth suppression; 140,000 compounds, 1.5% hits; viability, % at 10 µM; HCT116 beta-catenin knockout viability, CellTiter-Glo, 60 h; hits give low values;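 active means viability at or under a set limit, the compound median less 4 SD, cut at about 6% in these data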;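 further: 0% = Hyamine 1622 control at 20 µM and 100% = untreated cell control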
# An asterisk follows results filed as active; x = no result shown.
SMILES,H69AR growth 86K,HCT116 PTEN-null,Lung fibro prol,HUVEC inhibit,bCat KO growth
CCOc1ccc(OCC)c(S(=O)(=O)NCc2ccccn2)c1,87,97,100,105,95
COc1ccc2[nH]c(=O)c(CN(Cc3ccco3)C(c3nnnn3Cc3ccccc3)C(C)C)cc2c1 (stereo not drawn),47,3.1*,79,58,6
Cc1ccc2nsnc2c1S(=O)(=O)NCCc1c(C)[nH]c2ccc(F)cc12,90,57,81,79,68
CCCCN(CCCC)c1nc2ccccc2nc1NS(=O)(=O)c1ccc(NC(C)=O)cc1,12*,76,92,78,76
O=C(c1cc(C2CC2)nc2ccc(Br)cc12)N1N=C(C(F)F)CC1(O)C(F)F (stereo not drawn),17*,6,54,29*,19
COc1ccc(N(C(=O)C(C)C)S(=O)(=O)c2cccs2)cc1,17*,83,81,65,83
CC(C)(C)c1cc(NCCCn2ccnc2)n2ncc(-c3ccc(Cl)cc3)c2n1,5.2*,25,45*,8.7*,20
C/C=C/C=[N+](\[O-])C(C)/C(=N/O)c1ccc(F)cc1 (stereo not drawn),88,109,99,105,109
CCc1ccc(NC(=O)CCc2nc3cccnc3n2Cc2ccc(OC)cc2)cc1,18*,61,45*,64,58
Cc1ccc(C)c(CSc2nnc([C@@H](N)C(C)C)o2)c1,90,106,105,95,109
Cn1cnc([N+](=O)[O-])c1S(=O)(=O)c1ccc(Cl)cc1,x,1.7*,x,x,1.6*
CCCCCCCCCCCCCCCC[n+]1ccc(/C=N/O)cc1,x,1.0*,x,x,0.9*
CCn1cc(CNC(=O)CCSc2nc(-c3ccco3)cc(C(F)(F)F)n2)cn1,32*,54,100,82,67
Cc1cc(N2C(=O)C=CC2=O)c([N+](=O)[O-])cc1C,x,95,x,x,95
CCOc1ccc(C(=O)Nc2ccc(NC(=O)c3ccco3)c(Cl)c2)cc1Br,x,53,x,x,70
Nc1ccc(-c2cc(-c3ccc(N)cc3)nc(-c3ccccc3)n2)cc1,x,93,x,x,92
Cc1ccc(NC2=C(NCCO)C(=O)c3ccccc3C2=O)cc1,x,62,x,x,61
Cc1cn2c(nc(=O)c3cccnc32)s1,x,103,x,x,96
CCc1ccc(-c2cn(-c3nc(C)cc(C)n3)c(=N)o2)cc1,1.2*,61,84,59,70
Cc1nn(C(=O)CCCC(=O)n2nc(C)c(Cl)c2C)c(C)c1Cl,93,x,95,101,x
O=C(c1cc2n(n1)C(C(F)(F)F)CC(c1ccco1)N2)N1CCN(c2ccccn2)CC1 (stereo not drawn),96,101,106,98,98
CCSc1nc2sc3c(c2c(=O)[nH]1)CCCC3,80,96,94,84,97
COc1cc2c(cc1OC)C(c1ccc(-c3ccccc3Cl)o1)=NCC2,30*,17,82,68,16
CC1CCCCN1S(=O)(=O)c1ccc(S(=O)(=O)N2CCN(c3ccc(F)cc3)CC2)cc1 (stereo not drawn),19*,90,72,56,85
N#Cc1cn(Cc2cccc(Cl)c2)c2ccccc12,63,80,90,58,73
SMILES,H69AR growth 86K,HCT116 PTEN-null,Lung fibro prol,HUVEC inhibit,bCat KO growth
CCOc1ccccc1C(=O)N1CCC(n2nnc3cc(C(F)(F)F)ccc32)CC1,39*,81,98,80,77
Cc1cc(S(=O)(=O)N2CCN(Cc3ccc4c(c3)OCO4)CC2)cc(C)c1N1CCCC1=O,70,35,85,20*,36
Cc1ccc2cc(CN(CCN3CCCC3)C(=O)Nc3ccc(F)cc3)c(=O)[nH]c2c1C,38*,20,85,66,21
O=C(/C=C/c1cn(CC(O)CN2CCCCCC2)c2ccccc12)c1cccs1 (stereo not drawn),x,1.9*,x,x,1.2*
C=CCC(=O)OCC(=O)Nc1ccc(Oc2ccccc2)cc1,62,x,99,75,x
Cc1nc([N+](=O)[O-])c(N2CCN(Cc3ccccc3)CC2)n1Cc1ccccc1,87,84,101,108,84
O=C(c1ccc(Cl)c(S(=O)(=O)NCc2ccccc2)c1)N1CCN(c2ccccn2)CC1,21*,x,94,74,48
Cc1cc(Cl)ccc1NC(=S)NCCN1CCOCC1,x,87,x,x,86
CCOC(=O)CC(=O)CSc1nc2sc(C)cc2c(=O)n1Cc1ccco1,79,96,84,97,89
CCCOC(=O)c1ccc(Oc2c(-c3ccc(OCC)cc3O)n[nH]c2C)cc1,2.2*,97,54,4.5*,103
CC(=O)OCCNc1cc(SCc2ccco2)c2nonc2c1[N+](=O)[O-],x,1.0*,x,x,1.1*
O=C(O)/C=C/c1cn(-c2ncc(C(F)(F)F)cc2Cl)c2ccccc12,x,98,x,x,105
O=C(CCN1CCc2ccccc21)c1ccc2c(c1)OCCO2,92,12,95,101,12
COc1ccc(C(CCN(Cc2ccc(OC)c(OC)c2)C(C)=O)c2ccccc2)cc1 (stereo not drawn),x,75,x,x,77
COc1ccccc1Cn1c(=O)c2ccccc2n2c(Sc3ncnc4sccc34)nnc12,1.4*,5,56,75,9
Cc1ccc(CNC(=O)c2ccc(NC(=O)CCS(=O)(=O)c3cccs3)cc2)cc1,90,88,101,80,88
Cc1nn(C(=O)c2ccco2)c(C)c1CN1C(=O)c2ccccc2C1=O,111,100,97,100,106
C=CCNC(=O)C1CC(c2cccc(OC)c2)=NO1 (stereo not drawn),2.8*,61,96,94,65
COc1ccc(S(=O)(=O)/N=C2/C=CC(=O)C(C)=C2C)cc1,x,101,x,x,98
c1ccc(N2CCN(c3nc(NCc4ccco4)c4ccccc4n3)CC2)cc1,x,3.1*,x,x,2.4*
Cc1ccccc1S(=O)(=O)NC1OC(=O)C(Cl)=C1Cl (stereo not drawn),7.1*,107,96,100,101
CCOc1ccc(C2NC(=O)c3sc(=S)n(-c4ccccc4)c3N2)cc1 (stereo not drawn),x,99,x,x,103
CCN(CC)CCCNc1nc2cc(OC)c(OC)cc2c2nc(-c3ccccc3)nn12,6.5*,0.8*,1.8*,26*,0.8*
CC(C)CC(=O)Nc1ccc(-c2nc3ccccc3c(=O)[nH]2)cc1,x,92,x,x,93
O=[N+]([O-])c1ccc(Sc2ccccc2)nc1,x,100,x,x,102
CN1CC2=Cc3ccccc3OC23Oc2ccccc2C=C3C1,21*,35,78,31,10
CCC(C(=O)OCC(=O)Nc1c(Cl)cccc1Cl)c1ccccc1 (stereo not drawn),x,99,x,x,94
CN1CCN(C2=Cc3ccccc3Sc3cc(F)c(F)cc32)CC1,7.1*,43,89,6.7*,40
